Screens deposited in PubChem by several laboratories.
NALP1 inh = NALP1 inflammasome inhibitors in reconstituted yeast, colorimetric, S. cerevisiae, triplicate retest; S. cerevisiae NALP1/ASC/caspase-1 growth, X-gal OD620, 72 h; inhibition, % at 10 µM; 280,000 tested, 0.61% active; AID 2071, 2009; in the data active = inhibition mostly above about 24%, no sharp cut-off; inactive = mostly below about 32%
ALR inh = inhibitors of human ALR sulfhydryl oxidase, primary screen, biochemical, H2O2 detection, HRP-luminol luminescence, single point; FAD-linked sulfhydryl oxidase ALR (Homo sapiens), P55789; purified ALR, DTT oxidation; inhibition, % (test concentration not listed); 290,000 tested, 3.8% active; AID 485317, 2010;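 active = mean replicate inhibition above about 79%, with every replicate also reaching it, limit read from the data; inconclusive = only one of the two criteria met; inactive = mean below limit and not every replicate reaching it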
Target sequence (P55789 whole entry, looked up): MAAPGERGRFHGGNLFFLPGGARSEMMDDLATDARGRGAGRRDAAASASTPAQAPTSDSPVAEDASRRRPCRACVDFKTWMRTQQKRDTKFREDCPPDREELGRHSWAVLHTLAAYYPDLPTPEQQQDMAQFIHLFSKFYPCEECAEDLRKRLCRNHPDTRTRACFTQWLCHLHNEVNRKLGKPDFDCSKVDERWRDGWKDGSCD
NALP3 yeast inh = NALP3 inflammasome inhibitors in reconstituted yeast, primary screen, luminescence, uHTS. Yeast reconstituted NLRP3/ASC/caspase-1, beta-gal luminescence, 24 h. inhibition, % at 10 µM. 330,000 tested, 0.39% active. AID 2825, 2010;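 active = inhibition of 50% or more; inactive = inhibition below 50%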;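 note: plate controls were induced DMSO wells for no effect and uninduced yeast grown without galactose for full effect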
ATG4B inhibitor = ATG4B protease inhibitors, primary screen, biochemical, fluorescence, uHTS; Cysteine protease ATG4B (Homo sapiens), Q9Y4P1; ATG4B cleavage of LC3-PLA2, NBD-HPC fluorescence, 1 h; inhibition, % at 8.33 µM; 340,000 tested, 0.51% active; AID 504462, 2011; in the data active = inhibition above about 40%
Target sequence (Q9Y4P1 whole entry, looked up): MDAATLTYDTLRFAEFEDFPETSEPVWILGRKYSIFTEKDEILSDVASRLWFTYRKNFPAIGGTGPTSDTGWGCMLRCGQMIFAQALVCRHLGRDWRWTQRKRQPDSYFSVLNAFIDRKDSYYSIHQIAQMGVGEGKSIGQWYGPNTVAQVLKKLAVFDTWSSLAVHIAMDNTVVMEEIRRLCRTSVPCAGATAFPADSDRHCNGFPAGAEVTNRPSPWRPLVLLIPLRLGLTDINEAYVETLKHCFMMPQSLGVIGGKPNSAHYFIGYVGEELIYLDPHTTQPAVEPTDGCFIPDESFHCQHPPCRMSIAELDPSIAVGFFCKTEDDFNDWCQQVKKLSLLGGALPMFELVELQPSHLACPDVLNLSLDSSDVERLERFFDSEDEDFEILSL
UCH37 inh = inhibitors of human UCH37 deubiquitinase, primary screen, biochemical, Ub-AMC cleavage, fluorescence; purified proteasome/UCH37; inhibition, % (test concentration not listed); 330,000 tested, 0.33% active;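 active = mean inhibition over replicate wells above about 20%, limit read from the data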;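 note: 0% = compound-free wells with enzyme and 100% = wells lacking proteasome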
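Assay system: Proteasome-bound UCH37. Buffer or medium: pH 7.4 Tris-HCl (50 mM) with ovalbumin, ATP-MgCl2, DTT. Incubation: 30 min preincubation with enzyme, 25 min cleavage at room temperature. Measured by: fluorescence, ex 355 nm, em 460 nm. Read-out basis: percent inhibition. Control set: wells without proteasome as full block, compound-free enzyme plus substrate as uninhibited.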
Calb FLC = C. albicans growth inhibition with fluconazole, primary screen, CaCi-2 strain, Alamar Blue fluorescence; AID 1979, 2009; growth inhibition, % (no concentration beside the values); C. albicans CaCi-2 + fluconazole, 48 h; 300,000 tested, 0.57% active;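 active = growth inhibition above about 58% in most replicates, limit read from the data, passing the limit was not always enough; inconclusive = exactly half the replicates above a set limit; inactive = most replicates below a set limit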;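 note: all wells also contain fluconazole at 8 µg/ml as a sub-toxic cotreatment; 0% = median of DMSO wells and 100% = median of geldanamycin control wells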
Numbers without * were called inactive; i = inactive; u = inconclusive; x = no result given. This is a sample that favours compounds with a hit; in the whole collection about 4.8% have one here.

SMILES | NALP1 inh | ALR inh | NALP3 yeast inh | ATG4B inhibitor | UCH37 inh | Calb FLC
CN(Cc1cc(=O)n2ccsc2n1)c1ccccc1 | 12 | 98* | -3 | 6 | -4 | 8
CS(=O)(=O)Cc1nc2ccccc2oc1=O | 8 | 99* | 37 | 7 | 5 | -3
COc1cc(/C=N/NC(=O)c2ccccc2)ccc1O | -21 | 100* | -13 | -2 | x | -1
O=C(NN=Cc1ccc([N+](=O)[O-])s1)c1cccc(Br)c1 | x | x | x | x | 6 | x
C#CCSc1nnc(-c2cccc3ccccc23)o1 | x | 97* | -1 | 1 | -12 | -28
CCc1cc2c(nc1CC)CCN(CCC(C)=NOC[C@H]1O[C@H](c3ccccc3)C=C[C@@H]1Oc1ccc(OC)cc1)C2 | x | x | x | x | 1 | x
O=[N+]([O-])c1ccc(-c2ccn[nH]2)o1 | 67* | -18 | 25 | -9 | 10 | 49
Cc1ccc(-c2ccc(/C=N/N=C3/NC(=O)C(CC(=O)O)S3)o2)c([N+](=O)[O-])c1 (configuration not stated) | 4 | 99* | -2 | -1 | x | 3
O=S(=O)(Nc1nc2ccccc2nc1N1CCc2ccccc2C1)c1ccc(Br)cc1 | 14 | 6 | x | 26 | -17 | x
COc1cc(C=NNC(=O)c2cc(C34CC5CC(CC(C5)C3)C4)[nH]n2)ccc1O | x | x | x | x | 5 | x
S=C(Nc1ccccc1)N1CCCCC1 | 12 | -5 | 2 | -5 | 1 | 13
O=C(CSc1cccc[n+]1[O-])Nc1cccc(Oc2ccccc2)c1 | 10 | 94* | -2 | -14 | 4 | 55
O=Cc1ccccc1OCCOc1ccccc1C=O | 22 | 0 | 11 | 71* | 3 | -2
CC(=O)/C(=N/Nc1cccc(Cl)c1)N1CCOCC1 | 9 | 98* | 16 | -17 | x | -23
Cc1nnc2sc(SCc3ccccc3)nn2c1=O | 18 | 20 | 7 | x | 6 | 37
Cc1sc2ncnc(N/N=C/c3ccccc3O)c2c1C | 122 | 91* | x | -9 | x | 34
COc1ccc(NC(=O)CSc2nc3[nH]ncc3c(=O)[nH]2)cc1OC | x | 96* | 24 | 9 | 2 | -1
O=C(Cc1ccc2c(c1)OCCO2)NN=Cc1ccco1 | x | x | x | x | 2 | x
COc1ccc(C=NNS(=O)(=O)c2ccc(Br)cc2)cc1COc1ccccc1[N+](=O)[O-] | x | x | x | x | 6 | x
COc1cccc(CNc2ccc3[nH]c(=O)[nH]c3c2)c1OCc1ccccc1Cl | 30 | 97* | 3 | 5 | 0 | -7
COC(=O)Cc1c(C)c2ccc(OC(=O)c3ccccc3)cc2oc1=O | 12 | 98* | -14 | 4 | i | 9
CCC(=O)n1nc(-c2ccccc2)nc1N | 2 | 5 | 15 | -11 | 23* | -7
Cc1ccc(C(=O)NN=Cc2ccc(S(=O)(=O)O)o2)c(Cl)c1 | x | x | x | x | 3 | x
CCOc1ccc2nc(SCC(=O)N3CCCc4ccccc43)sc2c1 | 0 | -2 | 16 | -2 | 3 | -2
CC1(C)SC[C@H](C(=O)Nc2cccc(Cl)c2)N1C=O | 37* | 0 | 1 | 5 | 2 | -2
SMILES | NALP1 inh | ALR inh | NALP3 yeast inh | ATG4B inhibitor | UCH37 inh | Calb FLC
Cn1cnnc1SCC(=O)c1ccc(O)c(O)c1 | -8 | 99* | 10 | -5 | 10 | 4
CCCOC(=O)c1c(NC(=O)CCCn2nc([N+](=O)[O-])cc2C)sc(C(=O)OC)c1C | 35 | 0 | 21 | 33 | 5 | 52
COc1cc(-c2nc3ccc4ccccc4c3c3c2CCC3)ccc1O | -24 | 96* | 19 | -11 | -21 | -3
Cc1cc(C)nc(NN=Cc2c(CO)cnc(C)c2O)n1 | x | x | x | x | -8 | x
CN(C)CCN(C(=O)/C=C/c1cccs1)c1nc2c(F)cc(F)cc2s1 | 59* | x | 31 | 3 | -24 | -19
CCSc1nnc(-c2c[nH]c3ccccc23)o1 | 37* | -1 | 29 | -1 | -1 | x
COc1ccc(C=NNc2ccccn2)c(OC)c1OC | x | x | x | x | 11 | x
NNC(=O)c1ccncc1 | 14 | x | -19 | 1 | 0 | x
Oc1ccc(Cl)cc1CNc1ccc(Br)cn1 | 19 | -3 | 19 | 5 | 6 | -3
CC(=O)NC(c1ccc(Cl)cc1)c1ccc2cccnc2c1O (configuration not stated) | x | x | x | -2 | 2 | x
COc1ccc(NC2CCCN(C(=O)c3ccccc3N3CCOCC3)C2)cc1OC (configuration not stated) | 4 | 98* | 6 | 0 | 2 | 9
COc1cc(-c2nc3ccccn3c2/N=C/c2ccc(F)cc2)ccc1O | 7 | 95* | 15 | -12 | x | 2
CCn1c(-c2cc(-c3cccc(OC)c3)nc3ccccc23)n[nH]c1=S | 25 | 63 | 33 | -10 | 3 | 23
CCOC(=O)c1c(-c2ccccc2)cn2ccccc12 | 25* | x | 24 | 23 | -161 | 24
COc1ccc(-c2nn(-c3ccccc3)cc2C(=O)NN=Cc2ccc([N+](=O)[O-])o2)cc1 | x | x | x | x | 7 | x
CCCN1C(=O)S/C(=C\c2ccc(N3CCOCC3)o2)C1=O | 28 | 86* | 21 | -29 | 7 | 38
CCOc1ccc(-n2cnnn2)cc1S(=O)(=O)NCc1ccccc1 | 2 | -2 | -7 | -2 | 1 | -10
Cn1c2ccccc2c2cc(C(=O)NNC(=O)CCl)sc21 | -6 | 35 | -10 | -7 | -25 | 6
Oc1ccc(-c2nnc(Nc3cccc(O)c3)c3ccccc23)cc1 | 44* | 98* | -9 | -8 | -7 | -2
CCOc1ccc(OCCC(=O)OCC(=O)Nc2cc(C)nn2-c2ccccc2)cc1 | x | 23 | 11 | -8 | 1 | -6
COc1ccc(CNCCC(c2ccc(F)cc2)c2ccc(OC)cc2)cc1 (configuration not stated) | 79* | -27 | 23 | 6 | 0 | -3
O=C(NN=C1CCCc2ccccc21)c1ccccc1[N+](=O)[O-] | x | x | x | x | 3 | x
Cc1cccc(C(=O)NNC(=O)c2ccc(Br)cc2)c1 | 6 | 7 | 9 | 1 | 4 | 20
Cc1nn(C)c(C(=O)N/N=C/c2ccccc2)c1[N+](=O)[O-] | 18 | -3 | 13 | -15 | x | 0
